This is a sample that favours compounds with a hit; in the whole collection about 2.2% have one here.
eIF4E 4G PPI = inhibitors of eIF4E and eIF4G interaction in translation initiation; P63073+Q04637; TR-FRET eIF4E-eIF4GI(517-606) binding, 2 h; inhibition, % at 21.7 µM; 220,000 compounds, 0.37% hits; AID 782;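 active means inhibition above about 30%, limit read from the data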
Runt-CBFb FRET = blocks binding of human RUNX1 Runt domain to CBFb; Q01196+Q13951; Cerulean-Runt/Venus-CBFb FRET ratio 530/480, 1 h; inhibition, % at 20 µM; 220,000 compounds, 0.46% hits; AID 1496;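 active means inhibition over about 50% at 20 µM in the single-dose screen, limit read from the data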
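Reagent – Venus-CBFb binding partner, 100 nM · Assay system – Cerulean-tagged RUNX1 Runt domain (FRET donor) fusion protein · Input – 100 nM per protein · Incubation – two 1 h room-temperature incubations shielded from light · Measured by – FRET fluorescence · Medium – Tris buffer pH 7.5 with salts and BSA · Benchmarks – unlabeled CBFb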
PERK inh = blocks human PERK kinase; Q9NZJ5; CHO PERK-DD fusion, SEAP luminescence translation reporter; inhibition, % at 5.6 µM; 220,000 compounds, 0.17% hits; AID 1416;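 active means inhibition above the mean inhibition of all tested compounds plus 3 SD, set separately per screening campaign, cut at about 2.9% in these data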;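 further: PERK kinase domain activated by AP20187 dimerizer at 100 nM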
Hck Nef HTS = human Hck-Nef kinase inhibition. Recombinant Hck-YEEI plus Nef, Z-Lyte FRET kinase assay. inhibition, % at 20 µM. 220,000 compounds, 0.68% hits;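 active means Hck-Nef kinase inhibition above about 50%, limit read from the data; inactive means inhibition below that limit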
Target sequence (P08631 whole entry, looked up): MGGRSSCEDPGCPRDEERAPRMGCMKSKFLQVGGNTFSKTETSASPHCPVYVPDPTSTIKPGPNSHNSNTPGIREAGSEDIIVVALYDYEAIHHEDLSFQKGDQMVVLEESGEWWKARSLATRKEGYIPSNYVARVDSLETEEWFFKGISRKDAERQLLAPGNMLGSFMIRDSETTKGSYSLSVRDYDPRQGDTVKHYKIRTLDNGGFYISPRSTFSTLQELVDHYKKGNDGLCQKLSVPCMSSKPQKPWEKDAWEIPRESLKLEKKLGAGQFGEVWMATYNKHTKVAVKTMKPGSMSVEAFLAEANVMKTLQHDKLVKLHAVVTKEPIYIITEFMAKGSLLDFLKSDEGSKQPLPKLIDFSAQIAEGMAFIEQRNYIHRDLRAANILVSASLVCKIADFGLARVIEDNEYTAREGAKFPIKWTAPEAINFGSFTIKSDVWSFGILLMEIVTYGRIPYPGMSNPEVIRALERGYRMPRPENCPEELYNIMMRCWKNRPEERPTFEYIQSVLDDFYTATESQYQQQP
Runt-SMMHC FRET = blocks binding of human RUNX1 Runt domain to CBFb-SMMHC; Cerulean-Runt/Venus-CBFb-SMMHC FRET ratio 530/480, 1 h; AID 1434; Q01196+Q13951; 220,000 compounds, 0.74% hits; inhibition, % at 20 µM;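 active means mean inhibition across duplicate retests at 20 µM reaching about 50%, limit read from the data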;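 further: inhibitors lower the FRET ratio by blocking Runt binding to CBFb-SMMHC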
RanGTP-Impb inh = inhibitors of RanGTP-importin-beta interaction, primary screen, biochemical, FRET, CFP-Ran, YFP-importin-beta, homogeneous | cell-free CFP-Ran/YFP-importin-beta FRET ratio | inhibition, % (no concentration beside the values) | 300,000 compounds, 1.1% hits | AID 2216;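 active means more than half of the replicate wells show a fall in the fluorescence ratio signal beyond about 16%, limit read from the data, passing the limit was not always enough; inconclusive means exactly half of the replicate wells pass the set limit; inactive means fewer than half of replicates pass the limit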
Hck-Nef confirm = Hck-Nef kinase inhibition, confirmation; shares compounds with Hck Nef HTS; Recombinant Hck-YEEI:Nef, Z-Lyte FRET kinase assay; calls only at 10 µM; 1,300 compounds, 28% hits; AID 463188;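 active means average inhibition of at least 50%, with Z-scores no higher than 3 in both the phospho-tyrosine peptide and fluorescence counterscreens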
Hits are given with their value; n = inactive; u = inconclusive; x = no result given; + = active, no number; [ ] = remark or other dose.

SMILES	eIF4E 4G PPI	Runt-CBFb FRET	PERK inh	Hck Nef HTS	Runt-SMMHC FRET	RanGTP-Impb inh	Hck-Nef confirm
Cc1cccc(C(=O)Nc2ccnc(-c3ccncc3)n2)c1	n	n	n	n	n	n	x
COc1ccc(CN(C)C(=O)c2cccc(NS(=O)(=O)c3ccccc3)c2)cc1F	x	x	x	x	x	n	x
Cc1cccc(C)c1NC(=O)NC1(C(=O)N2CCOCC2)CCCCC1	n	n	n	n	n	n	x
COc1ccc(OC)c(N(CC(=O)N2CCCC2)S(=O)(=O)c2ccc(OC)c(OC)c2)c1	n	n	n	n	n	n	x
O=C(Oc1ccc2ccc(=O)oc2c1)C1CCCCC1	n	n	n	66.9	n	n	n
Cc1cc(N2CCCC2)ccc1NC(=O)CN1C(=O)NC(C)(c2ccccc2)C1=O (stereo not drawn)	x	x	x	x	x	n	x
CCC(C)n1c(NC(=O)c2ccccc2)c(C#N)c2nc3ccccc3nc21 (stereo not drawn)	x	n	n	n	66	21	x
Cc1ccc(C2=CC(c3ccccc3)n3ncnc3N2)cc1 (stereo not drawn)	x	x	x	x	x	n	x
CCOc1ccccc1N1CC(C(=O)Nc2ccc(C(=O)O)cc2)CC1=O (stereo not drawn)	n	n	n	n	n	n	x
Cc1ccc2c(c1)c1ncnc(N3CCOCC3)c1n2C	x	n	n	n	n	n	x
COc1ccc(C(=O)N/C(=C\c2ccc3c(c2)OCO3)C(=O)Nc2ccc(C(=O)O)cc2)cc1	n	n	n	54	n	n	n
CCOC(=O)CCCSc1nc2sc3c(c2c(=O)[nH]1)CCC3	n	n	n	n	n	u	x
Cc1noc(/C=C/c2ccco2)c1S(=O)(=O)N1CCC(C(=O)N2CCc3ccccc3C2)CC1	n	n	n	50.6	n	n	n
CC(C)CCn1nc(C(=O)OC(C)C(=O)NC(N)=O)c2ccccc2c1=O (stereo not drawn)	n	n	n	n	n	n	x
CCn1nc(NS(=O)(=O)c2ccc(NC(C)=O)cc2)c2cc3cccc(C)c3nc21	x	x	x	x	x	n	x
COc1ccc(C2C3=C(CC(C)(C)CC3=O)N(C)C3=C2C(=O)CC(C)(C)C3)cc1OC	x	x	x	x	x	n	x
CCNC(=O)/C(C#N)=C/c1c(N2CCN(c3ccc(OC)cc3)CC2)nc2c(C)cccn2c1=O	x	x	x	x	x	n	x
O=C(Nc1nccs1)c1cccc(N2C(=O)c3cccc4c([N+](=O)[O-])ccc(c34)C2=O)c1	n	n	n	51.9	n	n	+
Cc1cccc(C)c1NC(=O)C[n+]1cc(-c2ccccc2)n2c1CCC2	n	n	n	n	n	n	x
Brc1cc2[nH]cnc2c2ccccc12	n	n	n	n	n	n	x
Cc1ccc2nnnc(-c3ccccc3)c2c1	n	n	n	n	n	n	x
COCCn1cnc2c(c1=O)c1nc3ccccc3nc1n2/N=C/c1ccc(OC)c(OC)c1	n	n	n	n	n	n	x
CCn1c(C)c(C(C)=O)c(N2CCN(c3cccc(Cl)c3)CC2)nc1=S	n	n	n	n	n	28.5	x
COc1cc(C=C2C(=O)c3ccccc3C2=O)ccc1O	n	n	n	74	n	n	n
CCOC(=O)c1c(NC(=O)C2CCCO2)sc(C(=O)OC(C)(C)C)c1C (stereo not drawn)	n	n	n	67.6	n	n	n
SMILES	eIF4E 4G PPI	Runt-CBFb FRET	PERK inh	Hck Nef HTS	Runt-SMMHC FRET	RanGTP-Impb inh	Hck-Nef confirm
Cc1ccc(NC(=O)COC(=O)/C=C/c2ccc(Br)o2)cc1S(=O)(=O)N(C)C	n	n	n	53.1	n	n	n
COc1ccc(/C=N/NC(=O)COc2cccc3cccnc23)cc1OC	n	n	n	54.2	n	u	n
Cc1cc(SCC(=O)OCC(=O)c2c(N)n(C)c(=O)n(C)c2=O)c(C)cc1Br	n	n	n	55	n	n	n
Cc1cc(Br)ccc1SCC(=O)OCC(=O)NC(C)c1ccccc1 (stereo not drawn)	n	n	n	n	n	n	x
CC(C)(C)SCCNC(=O)c1ccccc1	n	n	n	54.2	n	n	n
CC1(C)CC(=NOC(=O)c2ccccc2)CC(C)(C)N1O	n	n	n	n	n	n	x
Cc1cc(=O)oc2cc(OC(=O)c3ccco3)ccc12	n	n	n	127	n	n	n
O=C(O)c1cc(-c2cccs2)nn1-c1cccc(Cl)c1	n	n	n	n	n	n	x
CCOc1ccccc1/C=N/NC(=O)c1cccc(S(=O)(=O)N2CCOCC2)c1	n	n	n	n	n	n	x
c1ccc(CN(Cc2cccs2)C(c2cccs2)c2nnnn2C2CCCC2)cc1 (stereo not drawn)	n	n	n	n	n	n	x
CCOc1cc(-c2nc(C)c(C(C)=O)n2O)ccc1OCC(=O)Nc1cccc(C)c1	n	n	n	n	n	n	x
CC1=NOC(=O)/C1=C\c1ccc(-c2ccccc2Br)o1	n	x	n	51.7	n	n	n
Cc1oc(-c2cccc(Cl)c2)nc1CS(=O)(=O)CC(=O)NCc1ccco1	x	x	x	x	x	n	x
CCCCCCCCCCCC(=O)N1CC(=O)NC(=O)C1	n	n	n	n	n	n	x
COc1cccc(NC(=O)CN(C)C(=O)c2cc(-c3cccc(Br)c3)nc3ccccc23)c1	x	x	x	x	x	n	x
CCN(CC)C(=O)Cc1c(O)c2ccccc2[nH]c1=O	n	n	n	55.8	n	n	+
O=C(Nc1cccc(Oc2ccc(C(=O)O)c(C(=O)O)c2)c1)c1ccc(-c2ccccc2)cc1	n	n	n	66	n	n	n
CCC(=O)Nc1ccc(Cl)c(NC(=S)NC(=O)COc2ccc(Cl)cc2)c1	n	n	n	n	n	n	x
CCOC(=O)c1c(/N=C/N(C)C)sc(C=O)c1-c1ccccc1	n	103	n	98	134	n	n
CCCn1c(=N)c(C(=O)NCC2CCCO2)cc2c(=O)n3cccc(C)c3nc21 (stereo not drawn)	n	n	n	191.8	n	183.6	x
O=C(O)CSc1cc(C(=O)c2cc(F)ccc2O)cn2c(=O)c3c(-c4ccccc4)csc3nc12	n	n	n	52	n	n	x
CCOC(=O)c1cnc2ccc(OCC)cc2c1N1CCN(c2ccccc2OC)CC1	n	n	n	77.2	n	n	+
COc1ccc(C(=O)OCC[N+]2(C)CCOCC2)cc1	31.3	n	n	n	n	n	x
CCOc1ccc(N2CC(O)=C(c3nc4ccccc4c(=O)[nH]3)C2=N)cc1	n	n	n	55	n	n	n
O=C(N/N=C/c1ccc([N+](=O)[O-])o1)c1cc(-c2ccc(-c3ccccc3)cc2)nc2ccccc12	n	n	n	197.5	n	n	n
